In ChEMBL document CHEMBL1154735, “A strategy to minimize reactive metabolite formation: discovery of (S)-4-(1-cyclopropyl-2-methoxyethyl)-6-[6-(difluoromethoxy)-2,5-dimethylpyridin-3-ylamino]-5-oxo-4,5-dihydropyrazine-2-carbonitrile as a potent, orally bioavailable corticotropin-releasing factor-1 receptor antagonist” (J Med Chem, 2009):
Values after ≈ are worked out from the molar mass of the structure shown.

Tests used:
[1] = Aqueous solubility at pH 6.5; format: physicochemical
[2] = Drug metabolism in bile duct cannulated Sprague-Dawley rat assessed as GSH adduct formation in urine at 20 mg/kg, po after 24 hrs by HPLC/UV/MS analysis; format: ADME, organism-based; set-up: dose 20 mg/kg, route oral; conditions: in vivo
Method in brief: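 Male Sprague–Dawley bile duct cannulated rats (n = 3) dosed orally at 20 mg/kg in PEG/ethanol 90:10; vehicle-dosed controls (n = 3). Bile and urine pooled over 0–24 h, acetonitrile-precipitated and profiled by HPLC/UV/MS (Hydro-RP column, PDA 200–550 nm, positive-ion full and data-dependent scans).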

[3] = Displacement of [125I]sauvagine from CRF2 receptor in porcine choroid plexus homogenate by binding titration assay; format: tissue-based, Sus scrofa
Method in brief: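 Porcine choroid plexus homogenate; inhibition of [125I]-sauvagine binding measured in a titration format.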

Rattus norvegicus [4] = assay: Plasma free concentration in Sprague-Dawley rat at 1 mg/kg, po after 1 to 3 hrs by LC/MS/MS analysis; format: ADME, organism-based; set-up: dose 1 mg/kg, route oral; conditions: in vivo
Rattus norvegicus [5] = assay: Anxiolytic activity in Sprague-Dawley rat assessed as decrease in exit latency at 1 mg/kg, po after 60 mins by defensive withdrawal test relative to control; format: functional; set-up: scale not given: the % may be the effect or the level left
Method in brief: (§1)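 Rats placed in a darkened chamber within an open illuminated field; time to emerge measured 60 min after oral dosing (0.56–3 mg/kg), n = 8; percent decrease in exit latency versus vehicle-treated animals, p < 0.05 significance.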

Rattus norvegicus [6] = assay: Anxiolytic activity in Sprague-Dawley rat assessed as decrease in exit latency at 3 mg/kg, po after 60 mins by defensive withdrawal test relative to control; format: functional; set-up: scale not given: the % may be the effect or the level left; method in brief: as §1
[7] = AUC in Beagle dog at 2 mg/kg, po dosed as […] after 0.25 to 24 hrs by LC/MS/MS analysis; format: ADME, organism-based, Canis lupus familiaris; set-up: time upper 24 hr, time lower 0.25 hr, dose 2 mg/kg, route oral; conditions: in vivo
[8] = Cmax in Beagle dog at 3 mg/kg, po dosed as aqueous suspension of Labrafil M 1944CS/DMAC/polysorbate 80, 85:10:5 (v/v) after 2 to 4 hrs by LC/MS/MS analysis; format: ADME, organism-based, Canis lupus familiaris; set-up: dose 3 mg/kg, route oral; conditions: in vivo
Method in brief: (§2)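 Fasted male beagle dogs dosed orally at 1 mL/kg: 2 mg/kg as 0.2% polysorbate 80 in 0.5% methylcellulose suspension (n = 4) or 3 mg/kg in Labrafil M 1944CS/DMAC/polysorbate 80 85:10:5 (n = 2). Femoral vein blood 0.25–24 h; plasma by LC/MS/MS.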

[9] = Oral bioavailability in Beagle dog at 3 mg/kg, po dosed as aqueous suspension of Labrafil M 1944CS/DMAC/polysorbate 80, 85:10:5 (v/v) after 0.25 to 24 hrs by LC/MS/MS analysis; format: ADME, organism-based, Canis lupus familiaris; conditions: in vivo; method in brief: as §2
Rattus norvegicus [10] = assay: Neurotoxicity in Sprague-Dawley rat assessed as alteration of motor coordination up to 60 mg/kg by rotarod test; format: toxicity, organism-based; set-up: dose 60 mg/kg; conditions: in vivo

solubility [1]: 4 µg/mL (≈ 9.87 µM)
Activity [2]: 0.1%
IC50 [3]: > 10 µM
Cp(f) (Rattus norvegicus [4]): 1.6 nM
AUC [7]: 7.6 µM·h
Cmax [8]: 1400 nM
bioavailability [9]: 70%
Compound: COC[C@H](C1CC1)n1cc(C#N)nc(Nc2cc(C)c(OC(F)F)nc2C)c1=O
Activity (Rattus norvegicus [5]): 28%
Activity (Rattus norvegicus [6]): 56%
Activity (Rattus norvegicus [10]): Non-toxic
